The values below come from ChEMBL document CHEMBL1914300, “Anti-inflammatory amino acid derivatives from the ascidian Herdmania momus” (J Nat Prod, 2011).

By IC50 is commonly meant the concentration that inhibits the measured activity by half.

Calls of active or inactive are those of the source. The rule behind the calls is not given here.

The test system of one assay is Staphylococcus aureus. Put plainly: Antibacterial activity against Staphylococcus aureus at 30 ug/disk by agar diffusion assay. Type of assay: functional, organism-based.
The subject of the next assay is Escherichia coli. Put plainly: Antibacterial activity against Escherichia coli at 30 ug/disk by agar diffusion assay. In kind it is functional, organism-based. On the technique in general: Agar diffusion results depend on both activity and mobility in agar.
A further assay has as its system Klebsiella aerogenes. Put plainly: Antibacterial activity against Klebsiella aerogenes at 30 ug/disk by agar diffusion assay. Type of assay: functional, organism-based.
The next assay has as its system Salmonella typhimurium. Put plainly: Antibacterial activity against Salmonella Typhimurium at 30 ug/disk by agar diffusion assay. The conditions noted are these: Salmonella enterica subsp. enterica serovar Typhimurium. Type of assay: functional, organism-based.
The test system of another assay is Enterobacter cloacae. Put plainly: Antibacterial activity against Enterobacter cloacae at 30 ug/disk by agar diffusion assay. Type of assay: functional, organism-based.
Assay [1] relates to RAW264.7. Put plainly: Inhibition of NO production in LPS-stimulated mouse RAW264.7 cells assessed as nitrite accumulation after 10 mins by Griess reaction method. In kind it is functional, cell-based. The conditions noted are these: RAW264.7, 10 min. The procedure, abridged: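 Cells were stimulated 24 h with LPS (1 μg/mL) alone or with samples (250, 50, 10, 2 μM). Supernatant was mixed 1:1 with Griess reagent (0.1% naphthalene diamine dihydrochloride, 1% sulfanilamide, 2.5% H3PO4) for 10 min at room temperature. Absorbance at 540 nm was converted against a sodium nitrite standard curve. Mean ± SD of triplicates.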

In assay [2] the test system is RAW264.7. Put plainly: Inhibition of LPS-induced iNOS mRNA expression in mouse RAW264.7 cells at 12.5 to 50 uM by […]. Type of assay: functional, cell-based. In outline:
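Total RNA from LPS (1 μg/mL)-stimulated cells was isolated by Tri-Reagent. RNA (1 μg) was primed with oligo(dT)18 (70 °C, 5 min) and reverse-transcribed with M-MuLV and 0.5 μM dNTP (25 °C 5 min, 37 °C 60 min), then inactivated at 70 °C for 15 min.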
(In general: In western blotting, separated proteins are transferred to a membrane and probed.)

Assay [3] deals with RAW264.7. Put plainly: Antiinflammatory activity in mouse RAW264.7 cells assessed as suppression of LPS-stimulated IL6 production at 25 to 50 uM after 24 hrs by ELISA. Type of assay: functional, cell-based. The procedure, abridged: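 Cells at 1.5 × 10^5 cells/mL were preincubated 18 h, then given LPS (1 μg/mL) plus samples (50 and 25 μM) for 24 h. Samples were dissolved in EtOH and diluted in DMEM, with final solvent ≤0.1%. IL-6 in the supernatant was measured by mouse ELISA. Mean ± SD of triplicate experiments.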
(In an ELISA, binding on a coated surface is turned into a signal by an enzyme label.)

The subject of assay [4] is RAW264.7. Put plainly: Antiinflammatory activity in mouse RAW264.7 cells assessed as inhibition of LPS-stimulated IL6 mRNA expression at 12.5 to 50 uM by RT-PCR. Type of assay: functional, cell-based.
Assay [5] deals with T1, Prostaglandin G/H synthase 2 (Mus musculus) (UniProt Q05769).
T1 sequence (whole entry): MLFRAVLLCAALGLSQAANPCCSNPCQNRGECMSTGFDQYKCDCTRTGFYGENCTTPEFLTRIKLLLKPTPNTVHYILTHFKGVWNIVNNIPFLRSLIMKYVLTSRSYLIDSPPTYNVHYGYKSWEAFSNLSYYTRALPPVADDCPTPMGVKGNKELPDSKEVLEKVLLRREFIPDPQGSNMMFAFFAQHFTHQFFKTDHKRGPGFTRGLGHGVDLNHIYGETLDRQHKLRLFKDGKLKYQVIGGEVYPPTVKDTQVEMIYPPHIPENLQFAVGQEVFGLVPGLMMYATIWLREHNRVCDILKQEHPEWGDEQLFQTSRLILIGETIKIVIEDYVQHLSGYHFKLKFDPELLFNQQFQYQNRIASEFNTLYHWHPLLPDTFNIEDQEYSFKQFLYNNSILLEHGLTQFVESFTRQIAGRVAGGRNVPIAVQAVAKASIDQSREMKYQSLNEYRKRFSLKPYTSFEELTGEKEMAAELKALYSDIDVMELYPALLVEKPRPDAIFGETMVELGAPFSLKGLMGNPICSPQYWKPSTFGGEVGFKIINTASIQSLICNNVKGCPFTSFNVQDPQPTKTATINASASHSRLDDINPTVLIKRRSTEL
Put plainly: Inhibition of COX2-mediated PGE2 production in LPS-stimulated mouse RAW264.7 cells at 25 to 50 uM by ELISA.

Assay [6] has as its system RAW264.7. Put plainly: Cytotoxicity against mouse RAW264.7 cells after 24 hrs by WST-1 assay. The settings on record: RAW264.7, 24 h. Type of assay: cell-based. The procedure, abridged: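 Cells were exposed 24 h to LPS (1 μg/mL) alone or with samples (250, 50, 10, 2 μM). WST-1 reagent was then added for 2 h, and formazan was read at 450 nm. Mean ± SD of triplicate experiments.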

Regarding `N=C(N)NCCC[C@@H](NC(=O)c1ccc(OC(=O)c2c[nH]c3ccccc23)cc1)C(=O)O`, the result with Staphylococcus aureus, with Escherichia coli, in the assay with Klebsiella aerogenes, with Salmonella typhimurium and in the assay on Enterobacter cloacae was inactive.

For the molecule `N=C(N)NCCC[C@@H](NC(=O)c1ccc(OC(=O)c2ccc(O)cc2)cc1)C(=O)O` [HERDMANINE C], the result with Staphylococcus aureus, with Escherichia coli, with Klebsiella aerogenes, in the assay with Salmonella typhimurium and with Enterobacter cloacae was inactive. The IC50 in the assay on RAW264.7 [1] was determined as 96 µM. For the same molecule, the inhibition result (with RAW264.7 [2]; with RAW264.7 [4]; in [5]) was “Active” throughout. For the same molecule, the result with RAW264.7 [3] was Active.

Turning to `N[C@@H](Cc1ccc(OC(=O)c2c[nH]c3cc(Br)c(O)cc23)cc1)C(=O)O` [HERDMANINE D], the result in the assay on Staphylococcus aureus, with Escherichia coli, in the assay on Klebsiella aerogenes, in the assay on Salmonella typhimurium and in the assay on Enterobacter cloacae was inactive. Further, the results for the IC50 in the assay on RAW264.7 [1] and in the assay with RAW264.7 [6] were 9 µM and 170 µM, respectively. Further, the inhibition result (with RAW264.7 [2]; in the assay with RAW264.7 [4]; in assay [5]) was “Active” throughout. In the assay on RAW264.7 [3], the outcome was Active.
